Assay results as given in ChEMBL document CHEMBL3600318, “Chemical synthesis of tetracyclic terpenes and evaluation of antagonistic activity on endothelin-A receptors and voltage-gated calcium channels” (Bioorg Med Chem, 2015).
Activity calls are given as the source filed them. The calls are words filed in the database; no cut-off is given here.

Legend:
[1] = (§1) Antagonist activity at endothelin A receptor in Mongolian gerbil spiral modiolar artery assessed as inhibition of ET-1-induced vasoconstriction at 0.1 to 1 uM […] followed by compound washout and again ET-1 addition by video microscopic analysis; format: tissue-based, Meriones unguiculatus
Meriones unguiculatus = species: Meriones unguiculatus; assay: as §1; format: tissue-based
[2] = target: Voltage-dependent T-type calcium channel subunit alpha-1H (Mus musculus) (UniProt O88427); assay: Inhibition of Cav3.2 T-type channel in C57/BC6 mouse DRG neurons assessed as inhibition of low-voltage activated Ca2+ currents by patch clamp method
Sequence of Voltage-dependent T-type calcium channel subunit alpha-1H (Mus musculus) (O88427 whole entry): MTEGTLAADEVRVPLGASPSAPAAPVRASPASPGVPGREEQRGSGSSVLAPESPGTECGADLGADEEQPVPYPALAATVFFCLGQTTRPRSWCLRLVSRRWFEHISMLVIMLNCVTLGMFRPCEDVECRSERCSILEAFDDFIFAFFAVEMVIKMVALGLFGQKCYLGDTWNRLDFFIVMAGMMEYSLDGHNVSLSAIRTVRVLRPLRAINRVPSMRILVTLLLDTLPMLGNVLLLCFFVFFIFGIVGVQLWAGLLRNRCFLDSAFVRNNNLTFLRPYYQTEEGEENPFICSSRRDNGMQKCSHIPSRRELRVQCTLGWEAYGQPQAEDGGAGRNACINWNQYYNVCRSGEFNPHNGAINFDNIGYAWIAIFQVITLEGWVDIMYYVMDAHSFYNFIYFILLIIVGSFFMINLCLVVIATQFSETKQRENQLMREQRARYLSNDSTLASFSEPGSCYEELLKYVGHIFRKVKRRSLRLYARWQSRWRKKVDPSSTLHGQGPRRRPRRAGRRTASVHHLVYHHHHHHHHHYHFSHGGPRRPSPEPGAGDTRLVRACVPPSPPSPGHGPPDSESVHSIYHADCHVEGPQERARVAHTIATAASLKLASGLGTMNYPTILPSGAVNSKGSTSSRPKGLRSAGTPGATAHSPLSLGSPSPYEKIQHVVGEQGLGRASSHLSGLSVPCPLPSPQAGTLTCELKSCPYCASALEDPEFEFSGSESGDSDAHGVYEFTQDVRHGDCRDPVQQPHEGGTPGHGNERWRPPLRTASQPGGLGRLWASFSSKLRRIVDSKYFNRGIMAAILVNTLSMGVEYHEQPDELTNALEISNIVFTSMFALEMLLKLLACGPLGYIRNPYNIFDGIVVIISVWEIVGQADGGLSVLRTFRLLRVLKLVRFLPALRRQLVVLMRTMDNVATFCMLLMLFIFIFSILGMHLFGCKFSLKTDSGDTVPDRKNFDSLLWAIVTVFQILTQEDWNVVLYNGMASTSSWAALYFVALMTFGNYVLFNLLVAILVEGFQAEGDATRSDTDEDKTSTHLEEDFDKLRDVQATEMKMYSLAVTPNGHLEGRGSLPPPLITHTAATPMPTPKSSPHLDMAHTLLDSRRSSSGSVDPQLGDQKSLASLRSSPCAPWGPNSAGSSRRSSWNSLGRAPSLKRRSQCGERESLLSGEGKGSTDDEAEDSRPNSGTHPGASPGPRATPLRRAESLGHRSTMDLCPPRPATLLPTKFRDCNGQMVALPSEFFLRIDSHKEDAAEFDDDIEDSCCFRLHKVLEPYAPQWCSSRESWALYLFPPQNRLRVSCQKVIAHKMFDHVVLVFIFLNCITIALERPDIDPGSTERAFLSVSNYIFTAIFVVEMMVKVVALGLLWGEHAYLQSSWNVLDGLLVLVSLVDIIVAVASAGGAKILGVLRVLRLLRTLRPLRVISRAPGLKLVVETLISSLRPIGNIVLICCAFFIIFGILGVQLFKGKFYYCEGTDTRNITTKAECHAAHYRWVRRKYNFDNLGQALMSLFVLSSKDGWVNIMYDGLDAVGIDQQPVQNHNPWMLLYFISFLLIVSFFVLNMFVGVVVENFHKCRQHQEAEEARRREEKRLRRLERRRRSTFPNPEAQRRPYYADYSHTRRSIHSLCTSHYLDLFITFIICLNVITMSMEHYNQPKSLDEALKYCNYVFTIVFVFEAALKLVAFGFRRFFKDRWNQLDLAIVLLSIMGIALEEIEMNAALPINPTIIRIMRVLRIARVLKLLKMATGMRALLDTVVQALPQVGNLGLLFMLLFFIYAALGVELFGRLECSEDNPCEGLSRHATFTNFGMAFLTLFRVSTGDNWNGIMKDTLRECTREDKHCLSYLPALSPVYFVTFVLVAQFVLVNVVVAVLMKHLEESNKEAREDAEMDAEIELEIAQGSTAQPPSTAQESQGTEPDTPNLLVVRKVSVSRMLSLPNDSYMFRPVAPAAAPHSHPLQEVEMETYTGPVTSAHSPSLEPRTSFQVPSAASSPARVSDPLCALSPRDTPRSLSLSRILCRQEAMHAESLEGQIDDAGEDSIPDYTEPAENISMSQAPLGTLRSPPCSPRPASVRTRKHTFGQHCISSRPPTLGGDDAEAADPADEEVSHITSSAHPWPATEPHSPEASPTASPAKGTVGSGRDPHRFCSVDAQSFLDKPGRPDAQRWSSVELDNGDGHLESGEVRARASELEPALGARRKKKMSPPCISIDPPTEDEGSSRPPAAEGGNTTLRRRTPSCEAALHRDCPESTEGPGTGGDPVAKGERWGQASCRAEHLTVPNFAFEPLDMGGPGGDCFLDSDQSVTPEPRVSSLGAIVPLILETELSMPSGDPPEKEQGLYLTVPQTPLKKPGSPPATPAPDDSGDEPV
Method in brief: (§2)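 Whole-cell voltage clamp at about 21 °C on large acutely dissociated DRG neurons from 1-2-month C57/BC6 mice, used within 2 days. Holding potential -90 mV, 100-ms steps in 10 mV increments every 2 s, giving low- and high-voltage-activated Ca2+ currents. Bath-applied compound 0.1–3 µM, vehicle 0.1% DMSO. IC50 from a logistic fit, mean ± SEM, n = 4 per point.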

Mus musculus [3] = species: Mus musculus; assay: Inhibition of L-type Ca2+ channel in C57/BC6 mouse DRG neurons assessed as inhibition of high-voltage activated Ca2+ currents by patch clamp method; method in brief: as §2
Mus musculus [4] = species: Mus musculus; assay: Inhibition of voltage-gated sodium channel in C57/BC6 mouse DRG neurons assessed as inhibition of voltage activated Na+ currents at 0.1 to 0.3 uM by patch clamp method
Method in brief: (§3)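 Whole-cell voltage clamp at about 21 °C on acutely dissociated mouse DRG neurons. TTX-sensitive inward Na+ currents elicited by steps to 0 mV for 20 ms, outward K+ currents by steps to 70 mV for 300 ms, at 0.1 Hz; stable 30 min under control. Compound bath-applied, time course followed; vehicle 0.1% DMSO.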

Mus musculus [5] = species: Mus musculus; assay: Inhibition of voltage-gated potassium channel in C57/BC6 mouse DRG neurons assessed as inhibition of voltage activated […] currents at 0.1 to 0.3 uM by patch clamp method; method in brief: as §3
Mus musculus [6] = species: Mus musculus; assay: Inhibition of voltage-gated sodium channel in C57/BC6 mouse DRG neurons assessed as inhibition of voltage activated Na+ currents at 3 uM by patch clamp method; method in brief: as §3
Mus musculus [7] = species: Mus musculus; assay: Inhibition of voltage-gated potassium channel in C57/BC6 mouse DRG neurons assessed as inhibition of voltage activated […] currents at 3 uM by patch clamp method; method in brief: as §3
Endothelin-1 receptor [8] = target: T1, Endothelin-1 receptor (Rattus norvegicus, UniProt P26684); assay: Antagonist activity at endothelin A receptor in rat A7r5 cells assessed as inhibition of ET-1-induced increase in cytosolic free Ca2+ level treated 1 min prior to ET-1 addition by fura-2 dye-based spectrofluorometric analysis; format: functional, cell-based
T1 sequence (P26684 whole entry): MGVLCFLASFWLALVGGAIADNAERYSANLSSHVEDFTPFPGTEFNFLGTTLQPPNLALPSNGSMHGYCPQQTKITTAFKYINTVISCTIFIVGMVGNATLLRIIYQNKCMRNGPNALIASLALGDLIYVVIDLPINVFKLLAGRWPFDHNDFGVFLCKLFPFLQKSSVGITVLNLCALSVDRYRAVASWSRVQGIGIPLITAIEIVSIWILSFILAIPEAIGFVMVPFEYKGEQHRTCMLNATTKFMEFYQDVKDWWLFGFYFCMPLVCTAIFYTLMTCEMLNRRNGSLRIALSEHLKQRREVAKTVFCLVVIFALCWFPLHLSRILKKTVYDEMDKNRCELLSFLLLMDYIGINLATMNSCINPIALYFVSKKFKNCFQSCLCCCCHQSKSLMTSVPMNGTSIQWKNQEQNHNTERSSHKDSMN

Endothelin-1 receptor [9] = target: T1, Endothelin-1 receptor; assay: Antagonist activity at endothelin A receptor in Wistar rat thoracic aorta strips assessed as inhibition of ET1-induced vasoconstriction preincubated for 5 mins followed by ET1 addition

| Structure (SMILES) | pA2 [1] | A2 (Meriones unguiculatus) [nM] | other results |
| --- | --- | --- | --- |
| CC1(C)C(=O)CC[C@]2(C)[C@H]3CC[C@@H]4CCC(=O)C=C4[C@]3(C)CC[C@@H]12 | 6.7 | – | – |
| CC1(C)C(=O)CC[C@]2(C)[C@H]3CCc4ccc(O)cc4[C@]3(C)CC[C@@H]12 | 6.7 | – | – |
| CC1(C)[C@@H]2CC[C@]3(C)[C@H](CC[C@@H]4CC=C(O[Si](C)(C)C(C)(C)C)C[C@]43C=N)[C@@]2(C)CCC12OCCO2 (single isomer, unassigned; (-)) | 7 | 93 | inhibition [2]: Dose-dependent effect; inhibition (Mus musculus [3]): Dose-dependent effect; inhibition (Mus musculus [4]): inactive; inhibition (Mus musculus [5]): inactive; inhibition (Mus musculus [6]): Active; inhibition (Mus musculus [7]): Active |
| CC1(C)CC[C@]2(C(=O)O)CC[C@]3(COC(=O)/C=C/c4ccc(O)c(O)c4)C(=CC[C@@H]4[C@@]5(C)CCC(=O)C(C)(C)[C@@H]5CC[C@]43C)[C@@H]2C1 | 7.1 | 85 | IC50 (Endothelin-1 receptor [8]): 11 nM; Ki (Endothelin-1 receptor [9]): 66 nM |
| CC1(C)C(=O)CC[C@]2(C)[C@H]3CCc4ccc(OCCO)cc4[C@]3(C)CC[C@@H]12 | 6.5 | – | – |

Further lines, with some results ahead:

| pA2 [1] | A2 (Meriones unguiculatus) [nM] | Structure (SMILES) | other results |
| --- | --- | --- | --- |
| 6.9 | 134 | CC1(C)C(=O)CC[C@]2(C)[C@H]3CC[C@@H]4CCC(=O)C[C@@]4(C#N)[C@]3(C)CC[C@@H]12 | – |
| 6.5 | – | CC1(C)[C@@H]2CC[C@]3(C)[C@H](CC[C@@H]4CC[C@@]5(O)C[C@]43C=N5)[C@@]2(C)CCC12OCCO2 | – |
